# Screening results as filed in PubChem BioAssay.
# Compounds with a hit are over-represented: about 2.9% of the library has one in this group of screens.
# E-sel inducer – induces E-selectin expression in human endothelial cells; P16581; HUVEC E-selectin immunofluorescence imaging; normalized: neutral wells 0, TNF-alpha wells 100; activation, % at 7.58 µM; 260,000 compounds, 0.37% hits;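 active means mean E-selectin-positive cell signal at least 10% of the positive control, reached in at least 60% of replicates, without over 20% cell loss; inconclusive means no rule given, readout overlaps actives, possibly toxicity-flagged; inactive means the rest, including those meeting only one limit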
# Target sequence (P16581 whole entry, looked up): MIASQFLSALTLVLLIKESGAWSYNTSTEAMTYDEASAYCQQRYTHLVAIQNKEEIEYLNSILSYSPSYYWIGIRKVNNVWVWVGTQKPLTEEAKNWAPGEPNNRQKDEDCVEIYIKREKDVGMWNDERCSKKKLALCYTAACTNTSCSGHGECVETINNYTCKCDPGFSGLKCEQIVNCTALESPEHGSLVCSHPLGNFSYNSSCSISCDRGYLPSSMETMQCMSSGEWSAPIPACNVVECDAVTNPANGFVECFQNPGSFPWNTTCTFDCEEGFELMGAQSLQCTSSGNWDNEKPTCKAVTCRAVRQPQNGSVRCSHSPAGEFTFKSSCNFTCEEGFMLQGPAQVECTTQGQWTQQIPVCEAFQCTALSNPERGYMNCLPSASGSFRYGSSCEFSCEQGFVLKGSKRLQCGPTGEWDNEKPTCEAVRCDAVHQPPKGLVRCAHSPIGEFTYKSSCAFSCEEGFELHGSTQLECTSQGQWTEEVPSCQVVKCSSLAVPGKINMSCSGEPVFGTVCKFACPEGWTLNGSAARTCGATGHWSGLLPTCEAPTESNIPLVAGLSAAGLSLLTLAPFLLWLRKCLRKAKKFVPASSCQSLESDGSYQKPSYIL
#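 assay system = HUVEC, human umbilical vein endothelial cells | input = 3,000 HUVEC seeded per well | medium = EGM-2 growth medium on 0.1% gelatin-coated wells | dosing = one compound dose added by pin transfer | signal = immunofluorescence imaging | read-out basis = % PE-positive cells | control set = TNF-alpha, DMSO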
# SIRT5 inh – blocks human SIRT5 desuccinylation of peptide; Purified SirT5, succinyl-peptide AMC, trypsin-coupled fluorescence; AID 652115; inhibition, % at 15 µM; 330,000 compounds, 1.1% hits; in the data active means inhibition above about 15%; inconclusive means no clear call, values can overlap the other calls
# DENV2 CPE – DENV2-induced cell death inhibition | DENV2-infected cells, cytopathic effect rescue, plate reader | CPE inhibition, % at 9.99 µM | 350,000 compounds, 1.7% hits | AID 651640; in the data active means CPE inhibition above about 20%, passing the limit was not always enough; inconclusive means no clear call, values can overlap the other calls; tested in BHK-21 cells;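 further: 0% = median of neutral control wells and 100% = median of positive control wells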
# An asterisk follows results filed as active; ? = inconclusive; . = no result shown.
SMILES,E-sel inducer,SIRT5 inh,DENV2 CPE
CCN1[C@@H]2c3ccc(-c4ccccc4)c(=O)n3C[C@H]1[C@H](CO)[C@H]2C(=O)Nc1ccccc1,0,-9,8
CCN(C(=O)Cn1nnc(-c2ccccc2)n1)C1CCS(=O)(=O)C1 (configuration not stated),1,-5,?
O=C(N[C@H]1C=C[C@H](CC(=O)N2CCOCC2)O[C@H]1CO)c1ccccn1,0,29*,6
C[C@@H]1CN([C@H](C)CO)C(=O)c2c(c3ccccc3n2C)-c2ccccc2CO[C@H]1CN(C)Cc1ccccc1,-1,-2,3
O=S(=O)(Nc1ccc(-n2cnnn2)cc1)c1cccc(F)c1,0,-2,?
Cc1ccnc(NCc2cccc3ccccc23)c1,.,53*,13
C/C=C/c1ccc(C2[C@H]3CNC[C@@H]2N3C(=O)NC2CCCCC2)cc1 (some centres not stated),0,2,6
C[C@H](CO)N1C[C@H](C)[C@H](CN(C)CC2CC2)Oc2ccc(NC(=O)Nc3ccc(F)cc3)cc2CC1=O,.,4,42*
COc1ccc(C)cc1NC(=O)CCN1CC(C)OC(C)C1 (configuration not stated),.,23*,-5
C[C@@H]1CN([C@H](C)CO)C(=O)c2cccc(NC(=O)Nc3ccc4c(c3)OCO4)c2O[C@@H]1CN(C)Cc1ccc(C(F)(F)F)cc1,1,14,36*
CC(C)Cn1nc(C(=O)Nc2cccc(C(=O)NC3CC3)c2)c2ccccc2c1=O,.,-1,9
O=C(NC1CCCC1)N[C@H]1C=C[C@H](CC(=O)N2CCOCC2)O[C@H]1CO,1,6,57*
CC(C)CC#Cc1ccc2c(c1)O[C@H](CN(C)C(=O)NC1CCCC1)[C@@H](C)CN([C@@H](C)CO)S2(=O)=O,0,19*,-7
CC1CC(=O)c2cnc(NCc3ccco3)nc2C1 (configuration not stated),.,-1,.
CC(C)CC#Cc1ccc2c(c1)O[C@H](CN(C)C(=O)C1CCCCC1)[C@@H](C)CN([C@@H](C)CO)S2(=O)=O,1,27*,-4
C[C@@H]1CN([C@H](C)CO)C(=O)c2cccc(NC(=O)CCCCCC(=O)Nc3ccccc3N)c2O[C@H]1CN(C)Cc1ccc(-c2ccccc2)cc1,0,17*,-4
Cc1ccc(S(=O)(=O)NC(C)(C)CSc2nncn2C)cc1,.,-4,-10
Nc1nc(CN2CCN(c3ccc(F)cc3)CC2)nc(N2CCCc3ccccc32)n1,-1,.,.
CCN(CC)S(=O)(=O)c1ccc(NN=C2CCN(C(C)C)CC2)c([N+](=O)[O-])c1,.,-3,3
CCCN=C1N(CC)C[C@@H]2[C@@H]3C(=O)N(Cc4ccccc4)C(=O)[C@@H]3[C@](C)(C(=O)OC)N12,2,-11,6
COc1ccc(NC(=O)Nc2ccc3c(c2)C(=O)N([C@H](C)CO)C[C@@H](C)[C@H](CN(C)C(=O)Cc2ccccc2)OCCCC[C@@H](C)O3)cc1,0,5,30*
COc1ccc(CN2CCN(C(=O)c3cccc4ccccc34)CC2)c(OC)c1OC,.,15*,2
CCCc1nn2c(=O)cc(CSCC(=O)Nc3ccc(OC)cc3)nc2s1,.,0,-2
O=S(=O)(N[C@@H]1CC[C@H](CCn2cc(-c3ccccc3F)nn2)O[C@@H]1CO)c1ccc(F)cc1,0,3,-2
c1ccc(Cc2cc[n+](Cc3ccccn3)cc2)cc1,45*,.,4
SMILES,E-sel inducer,SIRT5 inh,DENV2 CPE
COc1ccccc1C(=O)NCCC(=O)N1CCN(C(C)=O)CC1,.,0,50*
O=C(CSc1nnc(COc2ccccc2)o1)N1CCOCC1,.,23*,-2
CN1CCN(c2nc(-c3ccc(C(C)(C)C)cc3)nc3ccccc23)CC1,0,-5,-2
Cc1ccc(-c2cnc3c(c2)C(=O)N([C@@H](C)CO)C[C@H](C)[C@@H](CN(C)C(=O)c2cccnc2)O3)cc1,0,26*,-2
COC(=O)C[C@H]1c2cc(F)ccc2S(=O)(=O)N1Cc1ccccc1OC,0,4,16
COc1ccc(S(=O)(=O)Nc2ccc3c(c2)C(=O)N([C@H](C)CO)C[C@H](C)[C@H](CN(C)S(=O)(=O)c2ccc(Cl)cc2)OCCCC[C@H](C)O3)cc1,0,16*,6
O=C(c1cc2ncccn2n1)N1CCc2c([nH]c3ccccc23)C1c1ccccc1F (configuration not stated),.,-2,-3
COc1ccc(-c2cc(C(=O)N3CCN(c4ncccn4)CC3)c3ccccc3n2)cc1OC,.,3,2
Cc1ccc(NC(=O)NC2CCCc3ccccc32)cc1 (configuration not stated),.,-1,-4
C[C@H](CO)N1C[C@H](C)[C@@H](CN(C)Cc2cccnc2)Oc2ncc(C3=CCCCC3)cc2C1=O,-4,3,2
C[C@H]1CN([C@@H](C)CO)C(=O)c2c(c3ccccc3n2C)-c2ccccc2CO[C@@H]1CN(C)C(=O)Nc1ccc(F)cc1,5,1,1
O=S(=O)(c1cnc(Cl)c(Cl)c1)N1CCc2ccccc21,.,0,57*
Cc1cc(S(=O)(=O)Nc2nc(CN3CCOCC3)nc3sc4c(c23)CCC4)cc(C)c1C,-1,3,-2
C[C@@H]1CN([C@@H](C)CO)C(=O)CCCn2nncc2CO[C@@H]1CN(C)C(=O)Nc1cccc2ccccc12,0,-3,-1
O=[N+]([O-])c1cccnc1N1CCN(Cc2ccc3c(c2)OCO3)CC1,1,0,34*
Cc1noc(C)c1S(=O)(=O)Nc1ccc2c(c1)C(=O)N([C@H](C)CO)C[C@@H](C)[C@H](CN(C)C(=O)Nc1ccccc1)OCCCC[C@@H](C)O2,0,-6,2
C[C@H]1CN([C@@H](C)CO)C(=O)c2cc(NC(=O)CCN3CCOCC3)ccc2O[C@H]1CN(C)Cc1ccccc1,0,-4,20
COc1cc(C(=O)NNC(=O)C2CC=CCC2C(=O)O)cc(OC)c1OC (configuration not stated),0,-5,5
CCNC(=O)C[C@H]1CC[C@@H]2[C@H](COC[C@@H](O)CN2C(=O)c2cccnc2)O1,0,-2,-4
O=C(C[C@H]1C/C=C\CC[C@H](Cc2ccc(F)cc2)C(=O)O[C@@H](c2ccccc2)CNC1=O)N[C@H](CO)Cc1ccccc1,10,.,86*
CCOC(=O)[C@]12CCC=C1N(CCC1=CCCCC1)C(=O)[C@H](CC(=O)N1CCC(c3ccccc3)CC1)C2,.,-7,-4
CCOc1ccc(/C=C/C(=O)OCC(=O)Nc2cccc(S(=O)(=O)N3CCCC3)c2)cc1,.,3,-5
CCS(=O)(=O)N1CC2(CN(C(=O)c3ccc(F)cc3)[C@@H](CO)c3[nH]c4cc(OC)ccc4c32)C1,0,-2,9
CC(C)(C)OC(=O)NCCCC[C@@H](C(=O)NCCCCCCCCCCC(=O)N1CCN(C(=O)OC(C)(C)C)CC1)n1cc(CCCC(=O)O)nn1,0,9,-11
CC(C)NC(=O)Nc1ccc2c(c1)CC(=O)N([C@H](C)CO)C[C@@H](C)[C@@H](CN(C)Cc1ccc(-c3ccccc3)cc1)O2,.,12,-2
CCCNC(=O)C1(C)CCCN(C(=O)Cc2ccc(OC)cc2)C1 (configuration not stated),0,-5,-7
C[C@H](CO)N1C[C@H](C)[C@@H](CN(C)C(=O)Nc2ccc(C(F)(F)F)cc2)Oc2ccc(NC(=O)Nc3ccc4c(c3)OCO4)cc2C1=O,0,9,-4
CC(C)NC(=O)N(C)C[C@@H]1Oc2c(NC(=O)c3ccc(-c4nccs4)cc3)cccc2C(=O)N([C@@H](C)CO)C[C@@H]1C,81*,3,8
CC1(C(=O)NCc2ccccc2)Cc2c(-c3ccc(C(N)=O)cc3)ccnc2O1 (configuration not stated),2,0,6
COc1ccc(NS(=O)(=O)c2cc(NC(=O)CNC(=O)c3cccc(OC)c3)ccc2C)cc1,.,2,.
